OX1R antag-1: OX1R (HCRTR1) antagonists, primary screen, fluorescence, CHO/OX1R cells, Fluo-8 calcium, orexin A | Orexin/Hypocretin receptor type 1 (Homo sapiens), O43613 | Fluo-8 calcium fluorescence | inhibition, % at 5 µM | 0.43% of 330,000 active;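 active = inhibition above its plate's threshold, mean inhibition of all tested compounds on the plate plus 3 SD, cut at about 37% in these data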;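 note: 0% = orexin A challenge wells and 100% = SB-334867-A antagonist wells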
Target sequence (O43613 whole entry, looked up): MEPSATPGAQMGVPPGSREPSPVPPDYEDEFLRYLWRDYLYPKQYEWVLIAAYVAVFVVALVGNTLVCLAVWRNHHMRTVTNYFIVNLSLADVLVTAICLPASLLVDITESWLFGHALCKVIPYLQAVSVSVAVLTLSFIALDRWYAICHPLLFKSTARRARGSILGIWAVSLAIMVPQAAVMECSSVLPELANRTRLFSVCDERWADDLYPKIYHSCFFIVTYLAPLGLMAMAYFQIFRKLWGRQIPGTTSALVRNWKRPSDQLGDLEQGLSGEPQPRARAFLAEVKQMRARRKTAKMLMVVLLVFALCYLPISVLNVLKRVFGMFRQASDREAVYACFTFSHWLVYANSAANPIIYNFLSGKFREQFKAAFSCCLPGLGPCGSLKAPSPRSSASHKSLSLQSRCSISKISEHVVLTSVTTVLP
M1 ag parental: counter-screen for M1 agonists: effect in parental CHO-K1 cells | 0.48% of 360,000 active | Fluo-8 calcium fluorescence; scaled to maximal ATP response, vehicle zero | activation, % at 3 µM; in the data active = activation above about 15%;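 note: untransfected CHO-K1 host cells lacking M1 receptor as counterscreen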
CHO-K1 Ca antag: M1 antagonist counterscreen hit in parental CHO-K1 cells; ATP-induced calcium, Fluo-8 fluorescence; inhibition, % at 3 µM; 0.6% of 360,000 active; AID 602250;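 active = inhibition above a per-plate cutoff, the plate's mean sample inhibition plus 3 SD, cut at about 24% in these data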;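 note: 0% = DMSO plus EC80 ATP and 100% = DMSO alone without ATP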
OX1R antag-2: antagonists of human orexin 1 receptor (OX1R); OX1R-expressing cells, FRET antagonist read-out; inhibition, % at 6.6 µM; 1.8% of 330,000 active; AID 485270, 2010; in the data active = inhibition mostly above about 38%, no sharp cut-off; inactive = mostly below about 40%;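 note: 0% = agonist challenge alone and 100% = reference antagonist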
CHO parental Ca: ATP-evoked calcium signal inhibitors, parental CHO, primary screen, counter-screen for OX1R antagonist project, cell-based, fluorescence, Fluo-8 calcium dye | AID 463079, 2010 | 0.63% of 330,000 active | parental CHO-K1, ATP-induced calcium, Fluo-8 fluorescence | inhibition, % at 5.6 µM;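 active = inhibition above that plate's mean sample inhibition plus 3 SD, cut at about 26% in these data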;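 note: 0% = ATP-challenged DMSO wells and 100% = DMSO wells without ATP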
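Assay system: untransfected parental CHO cell line. Also added: ATP agonist challenge. Dosing: one dose, 5.6 µM nominal. Measured by: Fluo-8 fluorescence. Read-out: % inhibition. Benchmarks: ATP wells versus no-ATP DMSO wells. Repeats: no replicates.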
M1 PAM parental: nonselective calcium activators in parental CHO-K1 cells, primary screen, counter-screen for M1 PAM project, cell-based, Fluo-8 calcium fluorescence, full deck, 1536-well | 0.02% of 360,000 active | activation, % at 3 µM | ATP EC20; 0% at ATP EC20, 100% at ATP max;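 active = activation above the run cutoff, the mean activation of all test compounds plus 3 SD, cut at about 40% in these data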;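 note: peak over basal fluorescence ratio in a 140 s read after ATP addition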
An asterisk follows results filed as active; . = no result given. Only some compounds are listed: those with a hit (about 2.9% of all), similar ones and a draw of the others.

SMILES	OX1R antag-1	M1 ag parental	CHO-K1 Ca antag	OX1R antag-2	CHO parental Ca	M1 PAM parental
Cc1c(NC(=O)c2ccc(NC(=O)C3CC3)cc2)cccc1C(=O)O	-1.5	0.0	1.4	34.9	-8.8	-15.8
Cc1ccc(-c2nc3cc(Cl)ccc3o2)cc1	-10.1	-0.1	-2.3	11.6	-3.1	12.8
Cc1cccc(-c2cc3nc(C)cc(N4CC(C)CC(C)C4)n3n2)c1 (centres undefined)	-27.6	0.1	-12.8	-12.1	-32.3	21.3
COc1cccc(CCNC(=O)CCc2nnc(Cc3cc(OC)ccc3OC)o2)c1	-22.0	0.6	-12.1	11.5	-1.9	15.4
O=C(CSc1nc2ccccc2o1)NCC1CCCO1 (centres undefined)	-14.6	0.3	-3.5	14.5	-6.3	-3.0
C=CCn1c(CCC(=O)Nc2ccc(C)c(Cl)c2)nnc1SCC(=O)Nc1ccccc1C	-24.7	16.1*	-1.1	43.4	-16.5	6.6
Cc1ccc(/C=N\NC(=O)c2cc([N+](=O)[O-])cc([N+](=O)[O-])c2)o1	-25.0	1.5	-3.1	65.4*	-9.9	6.6
COc1cccc(Cn2cccc(NC(=O)Nc3ccc(C#N)cc3)c2=O)c1	52.4*	6.2	-0.4	31.9	47.3*	10.1
CC1CCCCC1NC(=O)C1CCN(S(=O)(=O)c2cccc3nonc23)CC1 (centres undefined)	-13.2	0.1	-0.2	26.5	-3.4	3.8
Cc1cccc(N(C(=O)c2csnn2)C(C(=O)NC2CCCCC2)c2ccncc2)c1 (centres undefined)	-22.2	0.2	23.2	35.5	-25.1	-5.8
O=C(CSc1nc(-c2ccco2)cc(C(F)(F)F)n1)NC1CCCC1	-20.6	1.6	24.2*	0.5	2.7	4.5
CCCCNc1c(-c2ccc(OC)c(Sc3ccc(OC)cc3)c2)nc2ccccn12	40.9	6.7	-8.4	48.0	45.1*	2.4
Cn1c(=O)c2[nH]c(CCCCCc3nc4ccccc4[nH]3)nc2n(C)c1=O	.	1.0	18.1	.	.	-6.5
C[C@H](NC(=O)c1nc[nH]c1C(=O)N1CCNCC1)C(=O)OC(C)(C)C	-16.2	1.0	-24.0	9.0	-3.8	18.7
c1ccc(CCNc2c3c(nc4ncnn24)CCC3)cc1	-6.2	20.8*	-0.5	13.0	-2.6	7.1
CCN1CCN(Cc2nc3ccc([N+](=O)[O-])cc3c(=O)n2-c2ccc(OC)cc2OC)CC1	0.8	1.5	-11.3	34.2*	-14.6	1.3
COc1ccc2nc(NC(=O)c3ccc4ncsc4c3)sc2c1	-30.9	4.5	9.2	57.0*	-15.9	8.8
CC(C)(C)C(=O)N1CCN(c2ccnc3cc(Cl)ccc23)CC1	-20.9	0.9	5.5	7.0	-5.4	-24.2
Cc1ccc2nc(SCC(=O)NCc3ccc4c(c3)OCO4)nc(=O)n2c1	-0.4	7.8	25.9*	9.4	3.4	-26.0
O=C(OCC(=O)N1CCOCC1)c1cc(=O)[nH]c2ccccc12	-12.8	-0.1	13.9	35.3*	-10.8	-2.6
O[C@@H]1CN(Cc2cccs2)[C@@H](c2ccc(Cl)cc2)C[C@H]1n1cc(-c2ccc(F)cc2)nn1	.	-0.4	15.2	.	.	-12.0
CCn1c2ccccc2c2nnc(SCc3ccccc3)nc21	-29.4	0.2	-15.3	40.0	31.6*	20.6
Cc1c(C(=O)NCc2ccc3c(c2)OCO3)oc2ccc(Br)cc12	-14.6	-0.1	5.8	14.1	-12.3	1.0
O=C1CCCN1C(=O)CSc1nnnn1-c1ccccc1	0.1	0.8	-18.5	3.7	-20.3	11.6
Cc1ccccc1NC(=O)CCS(=O)(=O)c1cccc2nonc12	-14.0	0.9	-16.6	55.0*	-3.0	8.0
SMILES	OX1R antag-1	M1 ag parental	CHO-K1 Ca antag	OX1R antag-2	CHO parental Ca	M1 PAM parental
CCCn1c(SCC(=O)Nc2ccc(Cl)cc2F)nc(O)cc1=O	-7.1	9.2	2.5	3.1	3.1	8.0
Cc1ccc(OC(C)C(=O)N(C)c2ccccc2)c([N+](=O)[O-])n1 (centres undefined)	-3.3	1.0	-11.5	4.5	-10.6	19.0
CCCCN(C)c1c(C)nc2ccc(C(=O)NCCOc3ccc(OC)cc3)cn12	.	13.9	29.6*	.	.	-13.5
CSc1cccc(NC(=O)CN(C)S(=O)(=O)c2ccc(F)cc2)c1	5.6	2.5	-7.0	43.3	-11.3	17.4
Cc1cccc(-n2[nH]c(C)c(C=Nc3ccc4[nH]c(=O)[nH]c4c3)c2=O)c1	-6.2	0.1	28.4*	10.1	-5.5	-15.0
O=C(COc1ccc(F)cc1Cl)Nc1ccccc1C(=O)N1CCCCC1	-35.4	0.3	17.3	25.1	98.9*	-17.7
COc1ccccc1C(=O)N1CCN(c2nc3cc(C)cc(C)c3cc2C#N)CC1	.	0.0	9.3	.	.	-3.5
S=C(NCc1ccccc1)NCc1ccc(CNC(=S)NCc2ccccc2)cc1	29.4	6.7	7.8	1.8	48.3*	10.8
COc1ccc(C(=S)Nc2ccc(C)cc2)cc1	5.2	-0.4	-5.1	22.9	73.0*	1.3
O=C(Nc1ccc(N2CCCCC2)cc1)C1CCCN1S(=O)(=O)c1ccc(F)cc1 (centres undefined)	-18.3	2.7	-7.1	4.8	-20.3	17.2
COc1cc(OC)cc(-c2nc3cc(C)ccc3o2)c1	-2.5	0.2	-1.5	42.3*	-15.8	11.8
O=C(N/N=C1\CCCCc2ccccc21)c1ccccn1	-28.9	0.1	29.4*	16.9	-15.8	-15.3
Cc1ccc([C@@H]2CC=C(C(=O)O)[C@H](c3ccc(Br)cc3)N2S(=O)(=O)c2ccccc2C)cc1	24.7	-0.6	-0.6	39.0*	-3.0	-5.2
Cc1cccc(-n2c(SCC(=O)NCc3ccc4c(c3)OCO4)nc3ccccc3c2=O)c1	-11.2	0.7	-12.1	40.0*	-10.1	10.8
COc1cccc(NC(=O)N(Cc2ccco2)C(C)c2cccs2)c1 (centres undefined)	-12.1	0.5	-6.5	11.4	-13.6	-1.3
Cc1ccc(C)c(NC(=O)c2cc(-c3cc(C)ccc3O)n[nH]2)c1	-19.6	3.0	-9.9	25.6	31.9*	3.0
CCOC(=O)/C(C#N)=C/c1c[nH]c2ccccc12	-5.2	0.1	6.6	51.2*	-4.3	-3.4
CC1Sc2ccc(S(=O)(=O)CCC(=O)N3CCN(c4ccccc4)CC3)cc2NC1=O (centres undefined)	-24.5	5.3	-12.9	3.1	-22.6	1.6
CCN(CC)C(=O)c1[nH]cnc1C(=O)N[C@@H](Cc1ccccc1)C(=O)OC(C)(C)C	-9.2	-0.1	0.4	18.2	-14.6	-9.7
O=C(NNS(=O)(=O)c1cc(Cl)cc(Cl)c1)c1sccc1-n1cccc1	-0.5	0.3	-1.1	69.4*	-25.4	-4.7
